Experimental data taken from publication PMC10692362 (Acta Pharmaceutica Sinica. B, 2023).
Changes are numbered by the printed parent chain.

Tests used:
MCF-7 cells = test: Cell viability assay; assay type: cell-based, human
T-47D^Y537S cells = test: Cell viability assay; assay type: cell-based, human; conditions: Homo sapiens, 72 h, read-out: T-47D^Y537S IC50
ERα = molecular target: T1, ERα (Homo sapiens, UniProt P03372); test: cell-based; assay type: cell-based
T1 sequence (P03372 1-595): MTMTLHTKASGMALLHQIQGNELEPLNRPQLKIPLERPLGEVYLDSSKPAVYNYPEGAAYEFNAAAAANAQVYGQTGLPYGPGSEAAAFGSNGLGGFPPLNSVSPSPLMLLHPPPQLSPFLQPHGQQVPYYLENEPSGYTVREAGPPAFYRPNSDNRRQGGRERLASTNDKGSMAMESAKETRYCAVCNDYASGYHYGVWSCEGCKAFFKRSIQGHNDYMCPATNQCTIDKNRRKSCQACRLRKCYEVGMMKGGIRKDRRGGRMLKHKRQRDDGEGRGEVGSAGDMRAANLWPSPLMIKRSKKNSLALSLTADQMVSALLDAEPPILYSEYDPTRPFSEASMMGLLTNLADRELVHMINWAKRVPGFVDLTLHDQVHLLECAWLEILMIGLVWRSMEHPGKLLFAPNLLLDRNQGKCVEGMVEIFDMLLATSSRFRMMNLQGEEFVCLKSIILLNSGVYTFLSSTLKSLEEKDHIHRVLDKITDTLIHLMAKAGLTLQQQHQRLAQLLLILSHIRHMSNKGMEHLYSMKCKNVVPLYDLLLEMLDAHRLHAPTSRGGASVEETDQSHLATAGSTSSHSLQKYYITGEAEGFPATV

ERα Y537S = molecular target: T2, ERα Y537S (Homo sapiens, UniProt P03372, Y537S); test: Immunoblot analysis of ERα degradation in T-47D^Y537S cells; assay type: cell-based; conditions: 5 μmol/L over 12 h
T2 sequence (P03372 1-595 Y537S): T1 sequence (P03372 1-595) with Y537S

[1] = molecular target: T3, ERα Y537S and C381S–C417S–Y537S proteins (Homo sapiens, UniProt P03372, Y537S); test: Intact mass spectrometry to assess covalency; assay type: binding; conditions: 20 μmol/L compound : 1 μmol/L protein, 4 °C overnight
T3 sequence (P03372 305-554 Y537S): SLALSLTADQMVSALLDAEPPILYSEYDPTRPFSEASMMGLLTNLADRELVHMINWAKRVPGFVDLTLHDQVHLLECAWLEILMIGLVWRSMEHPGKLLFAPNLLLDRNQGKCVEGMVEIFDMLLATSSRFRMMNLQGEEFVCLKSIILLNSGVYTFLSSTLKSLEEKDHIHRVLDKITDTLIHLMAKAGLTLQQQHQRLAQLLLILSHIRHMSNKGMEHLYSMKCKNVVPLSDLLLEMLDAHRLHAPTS

PK studies in mice = assay type: in vivo, BALB/c female mice
In short: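 Female BALB/c mice (n = 3/group) were dosed iv at 2 mg/kg in DMSO/PEG400/β-cyclodextrin/saline (5:40:10:45), ip at 4 mg/kg in DMSO/PEG400/saline (5:40:55), or po at 20 mg/kg in corn oil/DMSO (95:5). Blood was sampled at […]. Plasma was deproteinised with MeCN and analysed by LC/MS/MS, with three plasma samples per time point.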

[2] = female, BALB/c, mouse, plasma, ip, 4 mg/kg
[3] = female, BALB/c, mouse, plasma, iv, 2 mg/kg
[4] = female, BALB/c, mouse, plasma, po, 20 mg/kg

SMILES: CC(C)=CC(=O)Nc1ccc(C2=C(c3ccc(O)cc3)C3OC2CC3S(=O)(=O)N(CC(F)(F)F)c2ccc(O)cc2)cc1 (stereo not drawn) [Compound 29c, N-(4-(3-(4-Hydroxyphenyl)-5-(N-(4-hydroxyphenyl)-N-(2,2,2-trifluoroethyl)sulfamoyl)-7-oxabicyclo[2.2.1]hept-2-en-2-yl)phenyl)-3-methylbut-2-enamide]
- fold higher potency than 4-OHT, MCF-7 (MCF-7 cells): 12 fold
- IC50 (MCF-7 cells; Homo sapiens, MCF7, 72 h, read-out: MCF-7 IC50): 0.056 ± 0.004 µM
- fold higher potency than Ful, MCF-7 (MCF-7 cells; compared with fulvestrant): 2.5 fold
- IC50 (T-47D^Y537S cells): 0.88 ± 0.15 µM
- IC50 (ERα): 0.023 µM
- Agonist mode ERα Eff (%E2) (ERα; control as 0%, 10 nmol/L E2 as 100%): 5 ± 1 %E2
- Antagonist mode ERα Eff (%E2) (ERα; with 10 nmol/L 17β-estradiol): 76 ± 1 %E2
- ERα degradation time course, T-47D^Y537S (ERα Y537S): completely degraded
- Covalent adduct with ERα (intact MS) [1]: specifically and covalently bound to residue C530
- AUC (PK studies in mice; [2]): 960 ng·h/mL
- Cmax (PK studies in mice; [2]): 352 ng/mL
- Tmax (PK studies in mice; [2]): 0.167 h
- half-life (PK studies in mice; [2]): 6.38 h
- AUC (PK studies in mice; [3]): 1210 ng·h/mL
- Cmax (PK studies in mice; [3]): 1420 ng/mL
- Tmax (PK studies in mice; [3]): 0.083 h
- Vd (PK studies in mice; [3]): 4.5 L/kg
- clearance (PK studies in mice; [3]): 27.7 mL/min/kg
- half-life (PK studies in mice; [3]): 2.77 h
- AUC (PK studies in mice; [4]): 360 ng·h/mL
- Cmax (PK studies in mice; [4]): 153 ng/mL
- Tmax (PK studies in mice; [4]): 0.5 h
- half-life (PK studies in mice; [4]): 5.81 h
- Oral bioavailability (PK studies in mice; mice): insufficient oral bioavailability
